Active and inactive are the calls of the source. The calls are words filed in the database; no cut-off is given here.
Key:
[1] = biological target: Quadruplex DNA; assay: Binding affinity to mito 55 G4 DNA (unknown origin) assessed as dissociation constant measured upto 450 secs by surface plasmon resonance assay; format: nucleic-acid assay
Procedure, shortened: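 Surface plasmon resonance in buffer at 25 °C. Four G4-mtDNAs (Mito 78, Mito 55, Mito 29, Mito 0.5-16) and the hairpin HP19 served as substrates. Kd was derived from the sensorgrams.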

[2] = test system: HeLa; assay: Antiproliferative activity against human HeLa cells measured after 48 hrs by MTT assay; format: functional, cell-based
Procedure, shortened: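 Cells exposed to the ligands for 48 h. Viability was read by MTT, and the IC50 was derived from the response.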

[3] = biological target: Quadruplex DNA; assay: Binding affinity to mito 81 G4 DNA (unknown origin) assessed as dissociation constant measured upto 150 secs by isothermal titration calorimetry assay; format: nucleic-acid assay
[4] = Drug localization in lysosome of living human HCT-116 cells assessed as colocalization at 4 uM incubated for 1 hr by lyso-tracker blue staining based analysis; format: ADME, subcellular; conditions: hct-116, 1 h
[5] = test system: HCT-116; assay: Downregulation of ND1 mRNA level in human HCT-116 cells at 0 to 4 uM measured after 48 hrs by qRT-PCR analysis; format: functional, cell-based; conditions: dose 0-4 µM
[6] = test system: HCT-116; assay: Downregulation of ND3 mRNA level in human HCT-116 cells at 0 to 4 uM measured after 48 hrs by qRT-PCR analysis; format: functional, cell-based; conditions: dose 0-4 µM
[7] = test system: HCT-116; assay: Downregulation of ND4 mRNA level in human HCT-116 cells at 0 to 4 uM measured after 48 hrs by qRT-PCR analysis; format: functional, cell-based; conditions: dose 0-4 µM
[8] = test system: HCT-116; assay: Downregulation of ATP6 mRNA level in human HCT-116 cells at 0 to 4 uM measured after 48 hrs by qRT-PCR analysis; format: functional, cell-based; conditions: dose 0-4 µM
[9] = test system: HCT-116; assay: Downregulation of COX1 protein level in human HCT-116 cells at upto 4 uM incubated for 48 hrs by Western blot analysis; format: functional, cell-based
[10] = test system: HCT-116; assay: Downregulation of COX2 protein level in human HCT-116 cells at upto 4 uM incubated for 48 hrs by Western blot analysis; format: functional, cell-based
[11] = test system: HCT-116; assay: Downregulation of COX3 protein level in human HCT-116 cells at upto 4 uM incubated for 48 hrs by Western blot analysis; format: functional, cell-based
[12] = test system: HCT-116; assay: Downregulation of mitochondrial respiratory chain complex-IV level in human HCT-116 cells at upto 4 uM measured after 48 hrs by Western blot analysis; format: functional, cell-based
[13] = test system: Cell membrane; assay: Induction of mitochondrial membrane potential depolarization in human HCT-116 cells assessed as […] in TMRE fluorescence incubated for 48 hrs by TMRE staining based analysis; format: cell membranes; conditions: dose <= 4.0 µM
[14] = test system: HCT-116; assay: Induction of DNA damage in human HCT-116 assessed as increase in tail length at upto 4 uM incubated for 72 hrs by comet assay; format: functional, cell-based
Procedure, shortened: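 HCT116 cells exposed to ligand at 0-4 uM for 72 h. DNA damage assessed by comet assay with DAPI staining (excitation 405 nm), imaged at 200x, tail length measured.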

[15] = test system: HCT-116; assay: Induction of ROS production in human HCT-116 cells assessed as upregulation of ROS level at upto 4 uM measured after 48 hrs in presence of MitoTEMPO by mito-sox staining based analysis; format: functional, cell-based
[16] = test system: DNA; assay: Binding affinity to SS19 DNA (non-G4 DNA) (unknown origin) assessed as increase in CD signal at 5 uM by circular dichroism spectroscopic analysis; format: nucleic-acid assay
[17] = test system: Quadruplex DNA; assay: Binding affinity to Mito 55 G4 DNA (unknown origin) assessed as change in melting temperature at 5 uM by circular dichroism spectroscopic analysis; format: nucleic-acid assay
[18] = Drug localization in human HCT-116 cells by measuring red foci at 4 uM incubated for 1 hr in presence of RNA by hoechst33342 staining based analysis; format: ADME, cell-based; conditions: hct-116, 1 h
Procedure, shortened: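 Live HCT116 cells loaded with ligand 4 uM for 1 h and Hoechst33342 1 uM for 30 min, then fixed. Fixed cells digested with 200 units DNase I or RNase A for 3 h. Red foci imaged by confocal microscopy in 100 cells. Mean ± SEM, t test.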

[19] = test system: HCT-116; assay: Downregulation of lamin B1 level in human HCT-116 cells measured after 72 hrs by Western blot analysis; format: functional, cell-based; conditions: dose <= 4.0 µM
Procedure, shortened: (§1)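 HCT116 cells treated with ligand at 0-4 uM for 72 h. Lamin B1 and Ki67 imaged by immunofluorescence (excitation 635 nm), or lamin B1 probed on Western blot with β-actin as loading control.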

[20] = test system: HCT-116; assay: Downregulation of Ki67 expression level in human HCT-116 cells at upto 4 uM measured after 72 hrs by immunofluorescence analysis; format: functional, cell-based; procedure, shortened: as §1
[21] = test system: HCT-116; assay: Induction of apoptosis in human HCT-116 cells at upto 4 uM measured after 72 hrs by annexin V-BUV396 and 7-AAD staining based flow cytometry analysis (reference value: 2.64%); format: functional; conditions: up to 4 µM
Procedure, shortened: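 HCT116 cells treated at 0-4 uM for 72 h, stained with Annexin V-BUV396 and 7-AAD, and the apoptotic fraction quantified by flow cytometry.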

[22] = test system: HCT-116; assay: Induction of cell cycle arrest in human HCT-116 cells assessed as accumulation of cells at G0/G1 phase measured after 72 hrs by PI staining based flow cytometry analysis; format: functional; conditions: dose 1-4 µM
Procedure, shortened: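 HCT116 cells treated at 0-4 uM for 72 h. Cell-cycle distribution measured by flow cytometry and G0/G1 percentage recorded.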

[23] = Toxicity in BALB/c nude mouse assessed as change in lymphocyte count at 5 mg/kg, iv administered every two days for 16 days; format: organism-based; conditions: in vivo, 384 h, time 16 day
Procedure, shortened: (§2)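 HCT116 xenograft-bearing male Balb/c nude mice (6/group) dosed iv at 5 mg/kg every two days or with PBS. Whole blood collected at sacrifice on day 16 for hematology parameters.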

[24] = Toxicity in BALB/c nude mouse assessed as change in red blood cell count at 5 mg/kg, iv administered every two days for 16 days; format: organism-based; conditions: in vivo, 384 h, time 16 day; procedure, shortened: as §2
[25] = Toxicity in BALB/c nude mouse assessed as change in hemoglobin level at 5 mg/kg, iv administered every two days for 16 days; format: organism-based; conditions: in vivo, 384 h, time 16 day; procedure, shortened: as §2
[26] = Toxicity in BALB/c nude mouse assessed as change in mean red blood cell volume at 5 mg/kg, iv administered every two days for 16 days; format: organism-based; conditions: in vivo, 384 h, time 16 day; procedure, shortened: as §2
[27] = Toxicity in BALB/c nude mouse assessed as change in mean platelet volume at 5 mg/kg, iv administered every two days for 16 days; format: organism-based; conditions: in vivo, 384 h, time 16 day; procedure, shortened: as §2
[28] = Toxicity in BALB/c nude mouse assessed as change in platelet count at 5 mg/kg, iv administered every two days for 16 days; format: organism-based; conditions: in vivo, 384 h, time 16 day; procedure, shortened: as §2
[29] = Drug localization in human HCT-116 cells transfected with Cy5-mito 78 G4 DNA at 4 uM incubated for 1 hr by hoechst33342 staining based analysis; format: ADME, cell-based; conditions: hct-116, 1 h
Procedure, shortened: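 HCT116 cells transfected with Cy5-coupled mtDNA for 24 h, then given ligand 4 uM for 1 h and Hoechst33342 1 uM for 30 min. Single-plane confocal imaging of living cells, ligand excited at 488 nm, Cy5 at 635 nm. Colocalization expressed as r.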

[30] = Drug localization in human HCT-116 cells transfected with Cy5-mito 0.5-16 G4 DNA at 4 uM incubated for 1 hr by hoechst33342 staining based analysis; format: ADME, cell-based; conditions: hct-116, 1 h
Procedure, shortened: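 HCT116 cells transfected with Cy5-labelled DNA (excitation 635 nm) for 24 h. Ligand 4 uM added for 1 h, then Hoechst33342 1 uM for 30 min. Colocalization of ligand with Cy5 quantified by Pearson r from confocal images.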

## C(=C\c1ccc2ccccc2[n+]1CCCCCCCC[n+]1c(/C=C/c2ccc(N3CCCCC3)cc2)ccc2ccccc21)/c1ccc(N2CCCCC2)cc1.[I-].[I-]
[1]
  Kd: 170 nM
[2]
  IC50: 23500 nM
[3]
  Kd: 60 nM
[4]
  Drug uptake: Not Active
[5]
  Activity: Active
[6]
  Activity: Active
[7]
  Activity: Active
[8]
  Activity: Active
[9]
  Activity: Active
[10]
  Activity: Active
[11]
  Activity: Active
[12]
  Activity: Active
[13]
  Activity: Dose-Dependent Effect
[14]
  Activity: Active
[15]
  Activity: inactive
[16]
  Activity: inactive
[17]
  ΔTm: 3.6 °C
[18]
  Drug uptake: Active
[19]
  Activity: Dose-Dependent Effect
[20]
  Activity: Active
[21]
  Activity: 27.4%
[22]
  Activity: Dose-Dependent Effect
[23]
  Activity: Non-Toxic
[24]
  Activity: Non-Toxic
[25]
  Activity: Non-Toxic
[26]
  Activity: Non-Toxic
[27]
  Activity: Non-Toxic
[28]
  Activity: Non-Toxic
[29]
  Drug uptake: Active
[30]
  Drug uptake: Active
